Assay results: the RNAGym collection of RNA variant scans (doi:10.1126/science.aae0568)
This sample holds only a part of the variants without activity.

B1: tRNA (parent)
chain: GUUCCGUUGGCGUAAUGGUAACGCGUCUCCCUCCUAAGGAGAAGACUGCGGGUUCGAGUCCCGUACGGAACG

Variants of: B1
Experiment: yeast fitness relative to wild type (ratio to wild type); higher = fitter; tRNA-Arg(CCU), competitive growth, 37 C, YPD
In short: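 For this measurement, the tRNA-Arg(CCU) gene was varied by chemical synthesis at a 3% per-site mutation rate across 69 sites, and each variant was placed at the native genomic locus in Saccharomyces cerevisiae. The pooled strains went through a 24-hour competition in YPD at 37°C in six parallel replicates, with amplicons from start and end populations read by 100-nucleotide paired-end sequencing. Darwinian fitness relative to wild type followed from the change in each genotype's frequency. Genotypes needed ≥ 100 starting reads, and estimates < 0.5 were set to 0.5.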
Variant C27G G52A C60G A69U A70C has a yeast fitness of 0.514. U28A C31G A42U C49G G67U showed a yeast fitness of at most 0.5. Variant C27U C29A A36U A40C G52C has a yeast fitness of 0.583. In the case of C27G U32C A42C G48C C55G C60U, the yeast fitness is reported as at most 0.5. Variant U28A C29U A37G G52C has a yeast fitness of at most 0.5. Variant U28A C29G G51A G56A A69C has a yeast fitness of at most 0.5. C27U G38A C66A gave a yeast fitness of 0.645. Variant C27G U47G C49U C66U has a yeast fitness of 0.584. For U28A C33A G51C A57C, the yeast fitness was at most 0.5. Variant U28A A36U has a yeast fitness of 0.564. Variant U28A A36G has a yeast fitness of 0.73. C27U C29G A42G gave a yeast fitness of at most 0.5. With C27U U47C C55U C62G A69U the yeast fitness was at most 0.5. U28A A40U C49U C60A G63A gave a yeast fitness of at most 0.5. Variant C27U C61A has a yeast fitness of 0.62. With C27U C61G the yeast fitness was 0.647. Work on C27U U47G C55G G58C yielded a yeast fitness of 0.67. In the case of U28A A43C G48A A70C, the yeast fitness is reported as 0.577. In the case of C27U A40C, the yeast fitness is reported as 0.809. C27U U59C A69U gave a yeast fitness of 0.795. In the case of C27U U28A U32A C34U A36C G48A C60U, the yeast fitness is reported as at most 0.5. C27G U28A A65U A70U gave a yeast fitness of 0.558. For C27G G52C, the yeast fitness was 0.549. With C27U C46G A65G the yeast fitness was 0.725. Work on U28A A70U yielded a yeast fitness of 0.738. In the case of C27U C29U C60U A69G, the yeast fitness is reported as 0.565. Variant C27U C66G G67C has a yeast fitness of at most 0.5. U28A C31U U32A C55U gave a yeast fitness of at most 0.5. With C27U A43C A69U the yeast fitness was 0.882. Variant C27U G63A A65G has a yeast fitness of at most 0.5. C27U C33U A36U G63C showed a yeast fitness of 0.541. Work on U28A A40U A69U yielded a yeast fitness of 0.769. For C27U A36U A43G C46U, the yeast fitness was 0.559. Work on C27U C29G A57C C61A yielded a yeast fitness of at most 0.5. Variant C27U C55U G56A A57C has a yeast fitness of 0.526. Variant U28A A40G A43U A65U C66U has a yeast fitness of at most 0.5. U28A A40G G51C U54A G58C C66U showed a yeast fitness of at most 0.5. Variant C27G U53A G63A has a yeast fitness of at most 0.5. Variant C27U C31U A40U A45U C49G G63A has a yeast fitness of 0.589. In the case of U28A C31G U35C U47C C60U C61U, the yeast fitness is reported as at most 0.5. With C27U G67A the yeast fitness was 1.02. Work on C27U G51C C61G yielded a yeast fitness of at most 0.5. With C27U U35C A36G C49G the yeast fitness was at most 0.5. C27U G38A G48C showed a yeast fitness of 0.562. Variant C27U C31A G44C A70G has a yeast fitness of at most 0.5. U28A A36G C66G gave a yeast fitness of at most 0.5. U28A C30A G67U gave a yeast fitness of 0.642. With C27U G44C G68A the yeast fitness was 0.666. In the case of C27U C55G, the yeast fitness is reported as 0.675. Work on C27U C55A yielded a yeast fitness of 0.583. C27U A37U C66U showed a yeast fitness of 0.542. Work on C27U C31U G67C yielded a yeast fitness of 0.727. Variant U28A A43C A57C has a yeast fitness of 0.608. In the case of C27U G56C C66U, the yeast fitness is reported as at most 0.5. Work on C27U C33G A43G U53C A57G C61U C62U A70G yielded a yeast fitness of at most 0.5. With C27U G63C the yeast fitness was 0.715. In the case of C27U U64C C66A, the yeast fitness is reported as at most 0.5. C27G U32C A57G showed a yeast fitness of 0.578. For C27U C49U, the yeast fitness was 1. With C27U G39C C49U the yeast fitness was at most 0.5. C27U C30U C62A showed a yeast fitness of 0.564. Variant C27U A43C G68U has a yeast fitness of 0.612. C27U C29A G38C A57G A65C C66A showed a yeast fitness of at most 0.5. Work on C27U A42C yielded a yeast fitness of 0.997. Work on C27U A42U yielded a yeast fitness of 1.09. C27G G48C G52C C62G showed a yeast fitness of at most 0.5. With C27U G48A A70U the yeast fitness was 0.775. Variant C27G U32G A36C C46G A70U has a yeast fitness of at most 0.5. Work on C27U U28G C33G A36G yielded a yeast fitness of at most 0.5. C27U C49A U64C G67A gave a yeast fitness of at most 0.5. Work on U28A A42G A57G yielded a yeast fitness of at most 0.5. Work on C27U U47A C61A A65G yielded a yeast fitness of at most 0.5. In the case of C27U C33U A40C C55A, the yeast fitness is reported as at most 0.5. With C27U C33U A37U G51A A70G the yeast fitness was 0.552. In the case of U28A A37U, the yeast fitness is reported as 0.73. For C27U C31U G51C C66A, the yeast fitness was at most 0.5. C27U C29U A36C showed a yeast fitness of at most 0.5. In the case of U28A C31A C33U A37C G50A A65U, the yeast fitness is reported as at most 0.5. In the case of C27G U28C C61U, the yeast fitness is reported as at most 0.5. C27U C46A G50A C62U showed a yeast fitness of 0.888. Work on C27G G56A A70U yielded a yeast fitness of 0.531. Variant C27U U28A U32A C34U A36C C55A G68A has a yeast fitness of at most 0.5. C27G G48C G56C gave a yeast fitness of at most 0.5. C27U C33A gave a yeast fitness of 0.618. U28A C29G G44C A65U showed a yeast fitness of 0.935. Variant C27U G39C C49U G63C has a yeast fitness of at most 0.5. C27U C31A A69C showed a yeast fitness of 0.598. Work on C27U A70C yielded a yeast fitness of 1.03. C27U A70U gave a yeast fitness of 0.988. In the case of C27U A70G, the yeast fitness is reported as 0.988. Variant C27U U32C G41A A42U G44A C46U G58A C60U has a yeast fitness of at most 0.5. Work on C27U U47A yielded a yeast fitness of 0.721. In the case of C27U U47C, the yeast fitness is reported as 0.975. C27U U47G gave a yeast fitness of 0.621. C27U C33G C55G C61U showed a yeast fitness of 0.539. For C27G G50A, the yeast fitness was 0.654. Work on C27U C30U U53A yielded a yeast fitness of 0.62. In the case of C27U C31G A69U, the yeast fitness is reported as 0.624. Variant C27U C34G A40G C46G C49A U59C has a yeast fitness of at most 0.5. For C27U A37C A40U A43U, the yeast fitness was 0.541. Variant C27U A36U U54A A69C has a yeast fitness of 0.624. With C27G U28C C62G the yeast fitness was at most 0.5. With C27U A36G A37G G56C the yeast fitness was at most 0.5. Variant C27U U28G A40C C46A C49U has a yeast fitness of 0.995. C27U A40G C55U G56A U64G A69U showed a yeast fitness of at most 0.5. For C27U C30U A40U G48C G63A, the yeast fitness was 0.535. U28A A45C A65C gave a yeast fitness of at most 0.5. Work on C27U C33G C34G G44A G50A G52A G56A yielded a yeast fitness of at most 0.5. C27U U59A A65U gave a yeast fitness of at most 0.5. C27U C29A C55G A65G showed a yeast fitness of at most 0.5. For C27U G58A, the yeast fitness was 0.899. Variant C27U G58C has a yeast fitness of 1.02. U28A C33U C55G A70U gave a yeast fitness of at most 0.5. Variant C27U A45C C55G G58C has a yeast fitness of at most 0.5. C27G U32G showed a yeast fitness of at most 0.5. For C27G U32A, the yeast fitness was 0.539. For C27G U32C, the yeast fitness was 0.935. U28A C29A C46U C55G showed a yeast fitness of at most 0.5. C27U A36C C61U gave a yeast fitness of at most 0.5. For C27U A36U G44A, the yeast fitness was at most 0.5. For C27U C34G A45U C60A, the yeast fitness was at most 0.5. Work on U28A A43U U53A yielded a yeast fitness of at most 0.5. C27U C29U C49G showed a yeast fitness of at most 0.5. With C27U C29U C49U the yeast fitness was 0.71. Variant C27U U32A A69U has a yeast fitness of 0.774. C27G G56A gave a yeast fitness of 0.614. C27U G51C C62G gave a yeast fitness of at most 0.5. With U28A C31G U35A U47A U54A the yeast fitness was at most 0.5. Work on C27U C30G A40G G51C U64C yielded a yeast fitness of at most 0.5. C27U G51A U53A G63C gave a yeast fitness of at most 0.5. C27U C46U G48A gave a yeast fitness of 0.888. C27U A45G C49G A65C gave a yeast fitness of at most 0.5. Work on C27U C46G C66G A69G yielded a yeast fitness of at most 0.5. U28A C34G C49G showed a yeast fitness of at most 0.5. For C27U C31U A40U A45U C49G A65C, the yeast fitness was at most 0.5. In the case of C27U G58C A69C, the yeast fitness is reported as 1.05. C27U U28A U32A C34U A36C C55A A70G gave a yeast fitness of 0.539. C27U G48A C49U A65G gave a yeast fitness of 0.714. For C27G U32A G41A, the yeast fitness was 0.671. In the case of C27U G41C, the yeast fitness is reported as 0.898. In the case of C27U G68U, the yeast fitness is reported as 0.755. For C27U G68C, the yeast fitness was 0.757. Variant C27U G68A has a yeast fitness of 0.822. Work on C27U U32A C33A yielded a yeast fitness of 0.51. U28A A57C C66G gave a yeast fitness of at most 0.5. For C27U A43C C60A, the yeast fitness was at most 0.5. For C27G U32C U54C C62U, the yeast fitness was at most 0.5. Variant C27U A42U U53G G68C has a yeast fitness of 0.545. C27U C33G C34U C61U G67A G68C showed a yeast fitness of at most 0.5. Work on C27G G67C yielded a yeast fitness of 0.677. Work on C27G G67A yielded a yeast fitness of 0.637. In the case of C27U C62A, the yeast fitness is reported as 0.764. Work on C27U C62U yielded a yeast fitness of 1.01. Work on C27U G51C U59C G63A yielded a yeast fitness of at most 0.5. With C27U C33G G39A A43G A57G C61U C62U the yeast fitness was at most 0.5. Variant U28A A45C C46G G67A has a yeast fitness of 0.532. In the case of C27U A36G G50A G58A A69C, the yeast fitness is reported as at most 0.5. Work on C27U U54A yielded a yeast fitness of 0.543. Work on C27G U28C A45C G48A C55A yielded a yeast fitness of 0.601. In the case of C27U A43U C55U A69C, the yeast fitness is reported as at most 0.5. Work on C27U C34A G44C C62A yielded a yeast fitness of 0.539. For C27U C34A, the yeast fitness was 0.728. For C27U C34G, the yeast fitness was 0.698. Variant C27U A45U C66U has a yeast fitness of 0.7. C27G U28A C30G C31U A40G G67A gave a yeast fitness of at most 0.5. Work on C27U U28G C31A C46U yielded a yeast fitness of at most 0.5. With C27U U47C A69U the yeast fitness was 0.838.
